The values that follow come from ChEMBL document CHEMBL1142195, “A novel nonnucleoside analogue that inhibits human immunodeficiency virus type 1 isolates resistant to current nonnucleoside reverse transcriptase inhibitors” (Antimicrob Agents Chemother, 2007).

Active and inactive are the calls of the source. No cut-off for these calls is given here.

Data set [1] in a line: Plasma concentration in dog at 20 mg/kg, po after 12 hrs. Format: ADME, organism-based, Canis lupus familiaris. Also on record: dose 20 mg/kg, route oral.
In data set [2] the test system is Human immunodeficiency virus 2. Nature of the data set: Inhibition of HIV2(NIH-Z) isolate. Type of data set: functional, organism-based. An outline of the steps:
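HeLa-JC53-LTR-Luci cells (HIV-1 LTR-driven luciferase) infected with HIV-2 at MOI 0.03, with 1:4 serial compound dilutions (final DMSO 0.2%, 2% FBS medium). Incubated 48 h at 37°C in 5% CO2. Luciferase chemiluminescence read-out.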

Another data set deals with Hepatitis B virus. Nature of the data set: Inhibition of hepatitis B virus replication. Format: functional, organism-based.
A further data set relates to Hepatitis C virus. Nature of the data set: Inhibition of hepatitis C virus replication. Type of data set: functional, organism-based. The settings on record: Hepacivirus hominis.
Data set [3] deals with Human immunodeficiency virus 1. As to the kind of experiment: Inhibition of non-B HIV1 isolates (clades A, AC, C, D and F). Format: functional, organism-based.
For data set [4], the target named is DNA polymerase beta (Homo sapiens) (UniProt P06746). As to the kind of experiment: Inhibition of human DNA polymerase beta upto 45 uM.
Data set [5] has as its target Human immunodeficiency virus type 1 reverse transcriptase (Human immunodeficiency virus 1, UniProt Q72547). Nature of the data set: Inhibition of HIV1 reverse transcriptase. Put shortly: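 E. coli-expressed HIV-1 RT (1 nM) with 16 μg/ml poly(rA)/oligo(dT)18 and 2 μM α-33P-TTP, 0–100 μM inhibitor. Buffer: 50 mM Tris-HCl pH 7.5, 5 mM MgCl2, 1 mM DTT, 60 μg/ml BSA. Run 1 h at 25°C, then TCA/pyrophosphate precipitation and radioactivity counted. IC50 = 50% inhibition of RT activity.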

In data set [6] the test system is Human immunodeficiency virus 1. As to the kind of experiment: Antiviral activity against wild type HIV1 NL4-3 in Hela-JC53 cells in the presence of 30% human serum after 48 hrs. Type of data set: functional, organism-based. The note with it: Human immunodeficiency virus 1, NL4-3, Hela-JC53, 48 h. An outline of the steps:
(§1)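 HeLa-JC53 cells (1.5 × 10^4) infected with VSV-G-pseudotyped NL4-3.Luci.R−E− reporter virus at MOI 0.03, with 1:4 serial compound dilutions. Heat-inactivated human serum added to final 0–50% on a basal 2% FBS medium. Incubated 48 h at 37°C in 5% CO2. Luciferase read-out; EC50 by nonlinear regression.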

Data set [7] deals with Human immunodeficiency virus 1. As to the kind of experiment: Antiviral activity against wild type HIV1 NL4-3 in Hela-JC53 cells in the presence of 20% human serum after 48 hrs. The settings on record: Human immunodeficiency virus 1, NL4-3, Hela-JC53, 48 h. Type of data set: functional, organism-based. An outline of the steps:
as §1

For data set [8], the system named is Human immunodeficiency virus 1. Nature of the data set: Antiviral activity against HIV1 NL4-3 in Hela-JC53 cells in the presence of 10% human serum after 48 hrs. Format: functional, organism-based. The note with it: Human immunodeficiency virus 1, NL4-3, Hela-JC53, 48 h. Put shortly:
as §1

For data set [9], the system named is Human immunodeficiency virus 1. As to the kind of experiment: Antiviral activity against wild type HIV1 NL4-3 in Hela-JC53 cells in the presence of 5% human serum after 48 hrs. Type of data set: functional, organism-based. The settings on record: Human immunodeficiency virus 1, NL4-3, Hela-JC53, 48 h. Put shortly: as §1
Data set [10] deals with Human immunodeficiency virus 1. Nature of the data set: Antiviral activity against HIV1 isolate with RT K103N-Y188L mutation. Format: functional, organism-based. Put shortly: (§2)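 VSV-G-pseudotyped pNL4-3.Luc.R−E− molecular clones carrying the RT mutations, single-round infection of HeLa-JC53 cells (15,000/well) at MOI 0.03. Compounds serially diluted 1:4 in DMSO then in phenol red-free DMEM with 2% FBS, final DMSO 0.2%. Incubated 48 h at 37°C, 5% CO2. Luciferase read-out by chemiluminescence gives the EC50. Fold change is relative to wt virus, mean of two tests.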

The test system of data set [11] is Human immunodeficiency virus 1. Nature of the data set: Antiviral activity against HIV1 isolate with RT K103N-K101Q-P225H mutation. Format: functional, organism-based. Put shortly:
as §2

In data set [12] the test system is Human immunodeficiency virus 1. Nature of the data set: Antiviral activity against HIV1 isolate with RT A98G mutation. Type of data set: functional, organism-based. An outline of the steps:
as §2

Data set [13] has as its system Human immunodeficiency virus 1. As to the kind of experiment: Antiviral activity against HIV1 isolate with RT F227L mutation in Hela-JC-53 cells. Type of data set: functional.
Data set [14] deals with Human immunodeficiency virus 1. Nature of the data set: Antiviral activity against HIV1 isolate with RT V106I, Y181C, F227L, T369I mutation in Hela-JC-53 cells. Type of data set: functional.
Data set [15] relates to Human immunodeficiency virus 1. Nature of the data set: Antiviral activity against HIV1 isolate with RT V106I, D123G, Y181C, F227L, T369I mutation in Hela-JC-53 cells. Format: functional.
The test system of data set [16] is Human immunodeficiency virus 1. Nature of the data set: Antiviral activity against wild type HIV1 NL4-3 in Hela-JC53 cells in the presence of 40% human serum after 48 hrs. Type of data set: functional, organism-based. The settings on record: Human immunodeficiency virus 1, NL4-3, Hela-JC53, 48 h. Put shortly:
as §1

Data set [17] relates to Human immunodeficiency virus 1. Nature of the data set: Antiviral activity against HIV1 NL4-3 with Y188L mutation in Hela-JC53 cells in the presence of 5% human serum after 48 hrs. Type of data set: functional, organism-based. The note with it: Human immunodeficiency virus 1, NL4-3, Hela-JC53, 48 h. An outline of the steps:
(§3)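 VSV-G-pseudotyped Y188L NL4-3.Luci.R−E− virus (MOI 0.03) infecting HeLa-JC53 cells (1.5 × 10^4) in phenol red-free DMEM with 2% FBS. Serially diluted compound was added, then heat-inactivated human serum at final 0, 5, 10, 20, 30, 40 or 50%. Cultures ran 48 h at 37°C in 5% CO2, read by Bright-Glo luciferase chemiluminescence. EC50 was taken by nonlinear regression.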

Data set [18] deals with Human immunodeficiency virus 1. Nature of the data set: Antiviral activity against HIV1 NL4-3 with Y188L mutation in Hela-JC53 cells in the presence of 20% human serum after 48 hrs. Type of data set: functional, organism-based. The settings on record: Human immunodeficiency virus 1, NL4-3, Hela-JC53, 48 h. Put shortly:
as §3

The test system of data set [19] is Human immunodeficiency virus 1. Nature of the data set: Antiviral activity against HIV1 NL4-3 with Y188L mutation in Hela-JC53 cells in the presence of 30% human serum after 48 hrs. Format: functional, organism-based. The note with it: Human immunodeficiency virus 1, NL4-3, Hela-JC53, 48 h. An outline of the steps:
as §3

A short description of data set [20]: Half life in dog at 10 mg/kg, iv. Type of data set: ADME, organism-based, Canis lupus familiaris. Set-up: dose 10 mg/kg, route intravenous. The note with it: in vivo.
The nature of data set [21]: AUC in dog at 10 mg/kg, iv. The settings on record: plasma. Format: ADME, organism-based, Canis lupus familiaris. Also on record: dose 10 mg/kg, route intravenous.
Data set [22] has as its system Human immunodeficiency virus 1. Nature of the data set: Antiviral activity against HIV1 isolate with RT K103N-Y181C mutation. Format: functional, organism-based. Put shortly: as §2
Data set [23] deals with Human immunodeficiency virus 1. Nature of the data set: Antiviral activity against HIV1 isolate with RT G190S mutation. Format: functional, organism-based. Put shortly: as §2
The test system of data set [24] is Human immunodeficiency virus 1. As to the kind of experiment: Antiviral activity against HIV1 isolate with RT 101R, 103N, 181C, 190A mutation relative to wild type. Type of data set: functional.

As for `NS(=O)(=O)c1ccc(NC(=O)CSc2nnc(Br)n2-c2ccc(C3CC3)c3ccccc23)c(Cl)c1`, the concentration at 12 h in data set [1] amounted to 742 ng/mL. The outcome (in [2]; in the data set on Hepatitis B virus; in the data set on Hepatitis C virus; in data set [4]) was inactive. For the same molecule, the outcome in data set [3] was Active. This molecule also registered a concentration for half-maximal inhibition (IC50) in data set [5] of 4 nM. Besides, the concentration for a half-maximal effect (EC50) in [6] was determined as 8.6 nM; in data set [7], 7.1 nM; in data set [8] it was 3.9 nM; in data set [9], 2.4 nM; in [10], 1.07 nM; in [11], 0.11 nM. Further, the 50% effective concentration (EC50) in data set [12] was 0.3 nM; in data set [16] it was 9.5 nM; in data set [17], 13.7 nM; in data set [18], 43.3 nM; in [19], 45.9 nM; in data set [22], 0.23 nM. In data set [23], this molecule came in with an EC50 of 0.23 nM. The Fold change in data set [13] is given as 0.7; in data set [14], 111.9; in data set [15] it was 31.2. Besides, the half-life in data set [20] was 2.89 h. The area under the curve (AUC) in data set [21] came out at 20900 ng·h/mL.
As to `Cc1ccnc2c1NC(=O)c1cccnc1N2C1CC1` [NEVIRAPINE], in data set [24], the Fold change was >100.

The term IC50 denotes the concentration that inhibits the measured activity by half. Read a high IC50 as a need for much substance. A word on the EC50: it is the concentration needed to bring the measured effect to its halfway point. By half-life is commonly meant the time in which the quantity being followed falls by half. High values mean slow decline, low ones rapid decline. For orientation: AUC means concentration integrated over time. A low value points to low exposure.
